Experimental data taken from ChEMBL document CHEMBL4808162, “Constraining the Side Chain of C-Terminal Amino Acids in Apelin-13 Greatly Increases Affinity, Modulates Signaling, and Improves the Pharmacokinetic Profile” (J Med Chem, 2021).
Active and inactive are the calls of the source. No cut-off for these calls is given here. Peptide text beside a SMILES is read from it.

Experiments:
Apelin receptor [1] = molecular target: T1, Apelin receptor (Homo sapiens, UniProt P35414); test: Displacement of [125I] [NIe75,Tyr77]Pyr-apelin-13 from YFP-tagged human APJ receptor expressed in HEK293 cells incubated for 1 hr by gamma counting analysis; format: cell-based
T1 sequence (P35414 whole entry): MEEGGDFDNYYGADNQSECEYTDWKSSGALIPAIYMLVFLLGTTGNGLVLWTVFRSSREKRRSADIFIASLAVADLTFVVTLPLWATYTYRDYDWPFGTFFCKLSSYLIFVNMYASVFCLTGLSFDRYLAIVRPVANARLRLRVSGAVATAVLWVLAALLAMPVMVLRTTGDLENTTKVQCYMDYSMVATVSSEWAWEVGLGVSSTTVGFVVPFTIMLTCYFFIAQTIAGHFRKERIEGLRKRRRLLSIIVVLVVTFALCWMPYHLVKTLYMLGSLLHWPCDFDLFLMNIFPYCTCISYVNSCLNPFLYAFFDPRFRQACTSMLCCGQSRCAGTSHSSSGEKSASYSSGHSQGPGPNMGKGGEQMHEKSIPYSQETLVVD

Apelin receptor [2] = molecular target: T1, Apelin receptor; test: Agonist activity at human APJ receptor expressed in HEK293T cells co-expressing Galphai1 RlucII assessed as dissociation of Galphai1 from Gbetta/gamma subunit measured using coelenterazine luciferase substrate incubated for 5 mins by BRET assay; format: functional, cell-based, HEK293
Apelin receptor [3] = molecular target: T1, Apelin receptor; test: Agonist activity at human APJ receptor expressed in HEK293T cells co-expressing PDZ-Rho-Gef-RLucll and rGFP-CAAX assessed as induction of recruitment of Galpha12 to cell membrane using coelenterazine luciferase substrate incubated for 5 mins by BRET assay; format: functional, cell-based, HEK293
Apelin receptor [4] = molecular target: T1, Apelin receptor; test: Agonist activity at human APJ receptor expressed in HEK293 cells co-expressing Rlucll-beta-arrestin2 assessed as induction of beta-arrestin2 recruitment to receptor incubated for 30 mins by BRET assay; format: functional, cell-based
[5] = Stability in Sprague-Dawley rat plasma assessed as half life measured up to 24 hrs by UPLC-MS analysis; format: ADME, cell-free
How it was run: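 Peptide (6 μL of 1 mM aqueous solution) incubated with 27 μL male Sprague-Dawley rat plasma at 37 °C. Time points 0, 1, 2, 4, 7, 24 h, or 0–120 min for labile peptides. Reaction quenched with acetonitrile-ethanol containing N,N-dimethylbenzamide internal standard, filtered, then UPLC-MS. t1/2 from one-phase exponential decay; at least three experiments.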

[6] = molecular target: Angiotensin-converting enzyme 2 (Rattus norvegicus, UniProt Q5EGZ1); test: Stability of the compound assessed as recombinant rat ACE2-mediated degradation measured up to 24 hrs by UPLC-MS analysis; format: ADME
How it was run: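 Recombinant rat ACE2 at 20 nM final in 100 mM Tris-HCl, 100 mM NaCl, 10 μM ZnCl2, pH 7.4. Peptide at 50 μM final with N,N-dimethylbenzamide internal standard, incubated 1, 2 and 24 h at 37 °C with shaking. Reaction stopped with EDTA; blank used pre-inactivated enzyme. Remaining peptide measured by UPLC-MS in SIM mode, oxidized forms summed; n = 3.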

[7] = AUCtot in Sprague-Dawley rat plasma at 3 mg/kg, iv bolus injection measured up to 240 mins by LC-MS/MS analysis; format: ADME, organism-based; parameters: route intravenous, dose 3 mg/kg, time <=240; details: in vivo, 4 h
How it was run: (§1)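 Male Sprague-Dawley rats (250−300 g, 8−10 weeks), jugular vein catheter placed 24 h before dosing, n = 3. Single i.v. bolus in 0.9% saline at 3 mg/kg. Blood drawn at 5, 10, 30, 60, 120, 240 min into K2-EDTA tubes. Plasma cleaned by acetonitrile precipitation and HLB, then quantified by LC-MS/MS.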

[8] = Half life in Sprague-Dawley rat plasma at 3 mg/kg, iv bolus injection measured up to 240 mins by LC-MS/MS analysis; format: ADME, organism-based; how it was run: as §1
[9] = Clearance in Sprague-Dawley rat plasma at 3 mg/kg, iv bolus injection measured up to 240 mins by LC-MS/MS analysis; format: ADME, organism-based; how it was run: as §1
Rattus norvegicus [10] = test: Effect on mean arterial blood pressure in Sprague-Dawley rat at 65 nmol/kg, iv bolus injection measured after 1 min; format: functional, organism-based
How it was run: (§2)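 Male Sprague-Dawley rats (250−300 g) under ketamine/xylazine (87/13 mg/kg i.m.) on a thermostatic pad. Mean arterial pressure recorded through a right carotid catheter. Saline vehicle bolus given, then 5 min later the peptide i.v. at 19.6 nmol/kg (n = 5) or 65 nmol/kg.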

[11] = molecular target: T2, Apelin receptor (Homo sapiens) (UniProt P35414); test: Agonist activity at human APJ receptor expressed in HEK293 cells co-expressing Rlucll-beta-arrestin2 assessed as induction of beta-arrestin2 recruitment to receptor incubated for 30 mins by BRET assay relative to control; format: functional, cell-based
T2 sequence (whole entry): T1 sequence (P35414 whole entry)
How it was run: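 HEK293 cells transiently transfected with PEI, carrying hAPJ-GFP10 and RlucII-β-arrestin2. Cells replated at 50 000/well after 24 h, washed, and placed in HBSS. Ligand given at 10⁻⁵ to 10⁻¹¹ M for 30 min at room temperature. 5 μM coelenterazine 400A added, BRET² ratio GFP10/RlucII read. EC50 from dose-response fit; three experiments, each in triplicate.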

Rattus norvegicus [12] = test: Hypotensive effect in Sprague-Dawley rat assessed as drop in mean arterial blood pressure at 19.6 nmol/kg, iv bolus injection measured after 1 min; format: functional; how it was run: as §2
[13] = molecular target: T2, Apelin receptor (Homo sapiens); test: Agonist activity at human APJ receptor expressed in HEK293T cells co-expressing PDZ-Rho-Gef-RLucll and rGFP-CAAX assessed as induction of recruitment of Galpha12 to cell membrane using coelenterazine luciferase substrate incubated for 5 mins by BRET assay relative to control; format: functional, cell-based; details: HEK293, filed as partial agonist
How it was run: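 HEK293T cells (35 000/well) transiently transfected with PEI 48 h before assay, carrying hAPJ, Gα12, Gβ1, Gγ1 and the ebBRET pair PDZ-RhoGEF-RLucII / rGFP-CAAX. Ligand stimulation for 5 min. Curves fitted as normalized variable-slope dose-response with Hill slope shared; eight experiments, each singly.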

Chain of Angiotensin-converting enzyme 2 (Q5EGZ1 whole entry): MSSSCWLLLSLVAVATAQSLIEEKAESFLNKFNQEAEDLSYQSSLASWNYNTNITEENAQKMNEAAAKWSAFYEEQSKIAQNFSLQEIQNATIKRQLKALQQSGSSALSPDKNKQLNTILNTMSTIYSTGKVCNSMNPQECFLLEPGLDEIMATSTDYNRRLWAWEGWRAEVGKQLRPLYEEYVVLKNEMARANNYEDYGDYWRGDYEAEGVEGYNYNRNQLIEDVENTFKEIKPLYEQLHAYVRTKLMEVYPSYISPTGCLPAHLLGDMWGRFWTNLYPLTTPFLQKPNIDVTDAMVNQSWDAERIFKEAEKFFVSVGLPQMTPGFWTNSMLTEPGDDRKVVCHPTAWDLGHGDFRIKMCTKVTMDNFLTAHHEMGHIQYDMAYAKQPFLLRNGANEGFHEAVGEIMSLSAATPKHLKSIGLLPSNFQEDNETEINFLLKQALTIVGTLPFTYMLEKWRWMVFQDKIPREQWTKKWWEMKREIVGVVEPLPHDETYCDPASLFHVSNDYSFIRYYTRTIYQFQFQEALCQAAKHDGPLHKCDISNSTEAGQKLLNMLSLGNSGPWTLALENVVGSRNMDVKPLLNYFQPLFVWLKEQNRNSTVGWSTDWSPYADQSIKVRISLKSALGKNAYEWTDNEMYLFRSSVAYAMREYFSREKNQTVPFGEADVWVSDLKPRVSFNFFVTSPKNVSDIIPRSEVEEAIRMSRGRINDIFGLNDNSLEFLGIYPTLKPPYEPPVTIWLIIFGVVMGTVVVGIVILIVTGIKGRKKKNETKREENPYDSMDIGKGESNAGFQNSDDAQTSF

Row | Structure (SMILES) | Ki (Apelin receptor [1]) | EC50 (Apelin receptor [2]) | EC50 (Apelin receptor [3]) | EC50 (Apelin receptor [4]) | half-life [5] | Stabilty [6] | AUC [7] | half-life [8] | clearance [9] | Ki (Apelin receptor [1]; hek293) | EC50 (Apelin receptor [2]; hek293) | EC50 (Apelin receptor [3]; hek293) | EC50 (Apelin receptor [4]; hek293) | Activity (Rattus norvegicus [10]) | Emax [11] | Activity (Rattus norvegicus [12]) | Emax [13]
1 | CCCC[C@H](NC(=O)[C@@H]1CCCN1C(=O)CNC(=O)[C@H](CCCCN)NC(=O)[C@H](Cc1cnc[nH]1)NC(=O)[C@H](CO)NC(=O)[C@H](CC(C)C)NC(=O)[C@H](CCCNC(=N)N)NC(=O)[C@@H]1CCCN1C(=O)[C@H](CCCNC(=N)N)NC(=O)[C@@H]1CCC(=O)N1)C(=O)N[C@@H](Cc1cccc2ccccc12)C(=O)NC(Cc1ccccc1)(Cc1ccccc1)C(=O)O (HELM PEPTIDE1{[Glp].R.P.R.L.S.H.K.G.P.[Nle].[O=C([C@H](Cc1cccc2ccccc12)N[*:1])[*:2]].[O=C(O)C(Cc1ccccc1)(Cc1ccccc1)N[*:1]]}$$$$V2.0) | 0.08 nM | 3.8 nM | 2.8 nM | 36 nM | 438 min | Stable | 0.12 mg·min/mL | 26 min | 27 mL/min/kg |  |  |  |  |  |  |  | 
2 | CCCC[C@H](NC(=O)[C@@H]1CCCN1C(=O)CNC(=O)[C@H](CCCCN)NC(=O)[C@H](Cc1cnc[nH]1)NC(=O)[C@H](CO)NC(=O)[C@H](CC(C)C)NC(=O)[C@H](CCCNC(=N)N)NC(=O)[C@@H]1CCCN1C(=O)[C@H](CCCNC(=N)N)NC(=O)[C@@H]1CCC(=O)N1)C(=O)N[C@H]1Cc2c([nH]c3ccccc23)CN([C@@H](Cc2ccccc2)C(=O)O)C1=O |  |  |  |  | 348 min | Stable | 0.13 mg·min/mL | 20 min | 23 mL/min/kg | 0.08 nM | 2.5 nM | 11 nM | 25 nM |  |  |  | 
3 | CCCC[C@H](NC(=O)[C@@H]1CCCN1C(=O)CNC(=O)[C@H](CCCCN)NC(=O)[C@H](Cc1cnc[nH]1)NC(=O)[C@H](CO)NC(=O)[C@H](CC(C)C)NC(=O)[C@H](CCCNC(=N)N)NC(=O)[C@@H]1CCCN1C(=O)[C@H](CCCNC(=N)N)NC(=O)[C@@H]1CCC(=O)N1)C(=O)N1CCC[C@H]1C(=O)N[C@H](Cc1cc(C2CCCC2)c(OCc2ccccc2)c(C2CCCC2)c1)C(=O)O | 13 nM | 22 nM | 141 nM | 367 nM |  |  |  |  |  |  |  |  |  | inactive | 53% |  | 
4 | CCCC[C@H](NC(=O)[C@@H]1CCCN1C(=O)CNC(=O)[C@H](CCCCN)NC(=O)[C@H](Cc1cnc[nH]1)NC(=O)[C@H](CO)NC(=O)[C@H](CC(C)C)NC(=O)[C@H](CCCNC(=N)N)NC(=O)[C@@H]1CCCN1C(=O)[C@H](CCCNC(=N)N)NC(=O)[C@@H]1CCC(=O)N1)C(=O)N1CCC[C@H]1C(=O)N[C@](C)(Cc1ccc(OCc2ccccc2)cc1)C(=O)O |  | 2.7 nM | 4.4 nM | 30 nM | 54 min |  |  |  |  |  |  |  |  |  |  | 30 mmHg | 46%
